MrgX1 allo act: allosterically activates human MrgX1 receptor signaling; Q96LB2; MrgX1-HEK293, Fluo-4 calcium flux, FDSS; active compounds read high; B-score at 10 µM; hit rate 0.63% among 310,000; AID 588675;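 active = plate-corrected calcium response at least 3 library SD above typical, normal starting fluorescence, not activating the receptor alone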;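 note: compound read alongside a low EC10 to EC30 dose of BAM8-22 agonist; peak minus trough fluorescence over baseline measured at the second addition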
Target sequence (Q96LB2 whole entry, looked up): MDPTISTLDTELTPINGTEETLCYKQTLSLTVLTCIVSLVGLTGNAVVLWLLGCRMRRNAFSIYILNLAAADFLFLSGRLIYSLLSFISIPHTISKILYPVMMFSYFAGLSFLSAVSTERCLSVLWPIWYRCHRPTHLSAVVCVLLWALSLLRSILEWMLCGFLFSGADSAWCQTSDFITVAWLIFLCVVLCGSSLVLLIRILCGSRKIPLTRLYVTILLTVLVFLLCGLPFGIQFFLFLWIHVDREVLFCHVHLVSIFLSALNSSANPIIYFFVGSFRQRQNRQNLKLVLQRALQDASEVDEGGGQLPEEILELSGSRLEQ
MrgX1 antag: human MrgX1 receptor antagonism, primary screen; Q96LB2; hit rate 1.3% among 310,000; AID 588676; MRGX1-HEK293 calcium flux, Fluo-4, BAM8-22 antagonism; active compounds read low; B-score at 10 µM;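 active = calcium-response B-score plate-corrected more than 3 library SD below zero, starting fluorescence within 5 deviations, no agonist response on first addition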;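 note: peak minus trough fluorescence over baseline after final BAM8-22 challenge near maximal dose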
RGS4 pot: potentiators or activators of RGS4; hit rate 0.92% among 310,000; HEK293 M3R/inducible RGS4, carbachol calcium flux Fluo4; active compounds read low; B-score at 10 µM; AID 463111;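 active = B-score of the integrated calcium signal more than 4 SD below the library mean, with starting fluorescence not abnormally high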;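 note: negative B-score means reduced calcium response which marks RGS4 activation or potentiation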
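test system = HEK293 cells with stable M3R and inducible RGS4 | schedule = recording 10 s baseline at 1 Hz, 100 s post-agonist | technique = Fluo4-AM (2 µM) calcium-flux fluorescence, kinetic read | measure = Agonist-evoked peak-minus-minimum fluorescence over baseline, integrated ratio, B score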
RGS4 inh: inhibitors of human RGS4; HEK293 M3R/RGS4 inducible, Fluo-4 calcium flux; active compounds read high; triggered by carbachol at its EC20; B-score at 10 µM; hit rate 0.45% among 310,000; AID 463165;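 active = B-score, a plate-corrected calcium signal, over three deviations above library mean, with baseline fluorescence within five deviations of library mean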;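 note: RGS4 expression induced by doxycycline in cells with stable M3 receptor; B-score is computed from the integrated fluorescence ratio over baseline after carbachol; higher B-score means a larger calcium signal and so more RGS4 inhibition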
Target sequence (P49798 whole entry, looked up): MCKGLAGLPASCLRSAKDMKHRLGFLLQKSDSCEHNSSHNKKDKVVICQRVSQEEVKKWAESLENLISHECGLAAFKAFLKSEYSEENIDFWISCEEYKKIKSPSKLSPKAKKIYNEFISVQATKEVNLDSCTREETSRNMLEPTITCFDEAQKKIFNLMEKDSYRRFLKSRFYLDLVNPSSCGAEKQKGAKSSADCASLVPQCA
MrgX1 ag: agonists of human MrgX1 receptor; Q96LB2; MrgX1-HEK293 cells, Fluo-4 calcium fluorescence, agonist mode; active compounds read high; B-score at 10 µM; hit rate 0.44% among 310,000; AID 588627;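 active = calcium response B-score plate-corrected fluorescence ratio at least 3 library SD, with starting fluorescence B-score inside 5 SD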
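Test system: HEK293 cells stably expressing human MrgX1 receptor; Input: fifteen thousand cells per well; Dosing: compound delivered in addition one of three; Schedule: overnight seeding, then 1 h dark dye loading; Technique: Fluo-4 NW calcium fluorescence; Measure: B-scored fluorescence response ratio; Controls: positive and negative controls per plate.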
RGS4 block valid: RGS4 inhibitor validation | HEK293 M3R/RGS4, carbachol calcium Fluo-4 fluorescence; carbachol added at its EC20; 0 = buffer wells, 100 = carbachol control | calcium response, % at 10 µM | hit rate 65% among 1,700 | AID 492999 | shares compounds with RGS4 inh;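 active = duplicate-averaged calcium response above the buffer-only control mean plus 5 SD of those controls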;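 note: integrated fluorescence ratio F max minus min over baseline F0; higher response in RGS4-induced cells means RGS4 inhibition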
M3R Ca ctr: counter-screen for RGS4 inhibitors: effect in non-induced cells | activity (percent), % at 10 µM | shares compounds with RGS4 inh | AID 493000 | HEK293 M3R non-induced, carbachol calcium Fluo-4; submaximal (EC20) carbachol stimulus; buffer wells 0%, carbachol control wells 100% | hit rate 20% among 1,900; call rule not given here;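 note: RGS4 induction absent so cells express M3R without RGS4; higher means more calcium signal and flags a non-specific hit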
RGS4 inh ctr2: signal in non-induced cells without carbachol, RGS4 inhibitor counter-screen; shares compounds with RGS4 inh; HEK293 M3R/RGS4 non-induced, Fluo-4 calcium, no carbachol; normalised: buffer wells 0%, carbachol wells 100%; calcium response (agonist-mode artifact), % at 10 µM; hit rate 22% among 1,900; AID 493001;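 active = duplicate-averaged calcium rise in uninduced cells above buffer wells' mean plus 5 SD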
An asterisk follows results filed as active; i = inactive; nt = no result given. Compounds with a hit are over-represented: about 3.5% of the library has one in this group of screens.

SMILES | MrgX1 allo act | MrgX1 antag | RGS4 pot | RGS4 inh | MrgX1 ag | RGS4 block valid | M3R Ca ctr | RGS4 inh ctr2
CCCCCCCCC1CC(C(=O)Nc2ccccc2)C(=O)O1 (stereo not given) | i | i | i | i | i | nt | nt | nt
O=C(CN1C(=O)S/C(=C\C=C\c2ccccc2)C1=O)Nc1ccc(O)cc1 | i | i | i | i | i | i | i | 7.5%*
O=C(Nc1ccc(S(=O)(=O)NC2=NCCCCC2)cc1)c1ccc(C(F)(F)F)cc1 | i | i | i | i | i | nt | nt | nt
COc1cc(-c2nnc(SCC(=O)NC3CCS(=O)(=O)C3)o2)cc(OC)c1OC (stereo not given) | i | i | i | i | i | nt | nt | nt
Cc1ccc([C@H]2C(C#N)=C(N)Oc3cc(C)oc(=O)c32)o1 | i | i | i | 6.94* | i | 25.5%* | i | i
NC(=S)c1cc2ccc(O)cc2oc1=O | nt | nt | i | i | nt | nt | nt | nt
CSc1cccc(CN2CCN(CCc3ccccc3)C(CCO)C2)c1 (stereo not given) | i | i | i | i | i | nt | nt | nt
CCOC(=O)Nc1ccc2c(CN3CCC(C(=O)OC)CC3)cc(=O)oc2c1 | i | i | i | 4.93* | i | 24.5%* | i | i
CC(C)N1CSC(=S)N(Cc2ccccc2)C1 | i | i | i | i | i | nt | nt | nt
COc1cccc(OC)c1OCCCOc1c(OC)cccc1OC | i | i | i | i | i | nt | nt | nt
C/C(=N\NC(=O)c1c(Cl)cnn1C)c1ccc(NC(=O)c2ccncc2)cc1 | i | i | i | 9.55* | i | i | i | i
CC1=NN(c2ccc(C)cc2C)C(=O)C1C(c1cccc(O)c1)C1C(=O)N(c2ccc(C)cc2C)N=C1C (stereo not given) | i | i | i | 5.28* | i | 13.5%* | 50.0%* | i
CN(C)S(=O)(=O)c1cccc(NC(=O)Cc2ccc(-c3ccccc3)cc2)c1 | i | i | i | i | i | nt | nt | nt
N#CC1=C2N=C(N)c3ccccc3N2C2=C(C(=O)CCC2)C1c1ccc(F)cc1 (stereo not given) | i | i | i | i | i | nt | i | i
COc1ccc(Nc2cnn(-c3nc4ccccc4s3)c(=O)c2Cl)cc1 | i | i | i | 4.7* | i | 11.0%* | i | i
COc1ccc(OC)c(-n2c(-c3cccc(C)c3)n[nH]c2=S)c1 | i | i | i | i | i | nt | nt | nt
Cc1ccccc1OCCNc1cc(N2CCCCC2)ccc1[N+](=O)[O-] | i | i | i | i | i | i | i | i
CC1=NN(c2cccc(C(=O)O)c2)C(=O)/C1=C\C=C/c1ccccc1 | nt | nt | i | 34.3* | nt | 80.0%* | 59.0%* | i
Cc1cc(Nc2ccccc2)n2nc(C)c(-c3ccccc3)c2n1 | i | i | i | i | i | i | i | i
CC1CCCN(C(=O)COC(=O)Cc2c(F)cccc2Cl)C1 (stereo not given) | i | i | i | i | i | nt | nt | nt
Cc1ccc(-n2ncc3c2CCCC3NC(=O)CCCN2CCCC2=O)cc1C (stereo not given) | i | i | i | i | i | nt | nt | nt
COc1ccc(C(=O)NCCCn2ccnc2)cc1 | i | i | i | i | i | nt | nt | nt
O=C(/C=C/c1ccccn1)c1cc(Br)ccc1O | i | i | i | 6.96* | i | 11.5%* | 35.5%* | i
O=C(Nc1cccc(NC(=O)c2cncc(Br)c2)c1)c1cncc(Br)c1 | i | i | i | i | i | nt | nt | nt
Cc1sc2nc3ccc(NCc4ccco4)nn3c(=O)c2c1C | i | i | i | 8.31* | i | i | i | 16.5%*
SMILES | MrgX1 allo act | MrgX1 antag | RGS4 pot | RGS4 inh | MrgX1 ag | RGS4 block valid | M3R Ca ctr | RGS4 inh ctr2
O=[N+]([O-])c1ccc(-c2nn(-c3ccccc3)cc2/C=N/n2c(-c3ccncc3)n[nH]c2=S)cc1 | i | i | i | i | i | i | i | i
CCCCN(C(=O)Cn1ncc(Cl)c(Cl)c1=O)c1c(N)n(CC(C)C)c(=O)[nH]c1=O | i | i | i | i | i | nt | nt | nt
CCN(CC)CCn1c(NC(=O)c2ccccc2O)nc2ccccc21 | i | i | i | i | i | nt | nt | nt
CC(C)NC(=S)N/N=C/c1cc(Br)ccc1O | i | i | i | 5.76* | i | 11.5%* | i | i
CC(=O)Nc1ccc(C(=O)CSc2cc(C)c3cccc(C)c3n2)cc1 | i | i | i | i | i | nt | nt | nt
CCSc1nc2ccccc2n1C(=O)/C=C\c1ccc(OC)c(OC)c1 | i | i | i | 13.6* | i | 21.5%* | 75.5%* | 7.5%*
O=C(CCN1C(=O)c2ccccc2S1(=O)=O)N1CCN(c2ccccc2)CC1 | i | i | i | i | i | nt | nt | nt
Cc1sc2nc(CN(Cc3ccccc3)C(=O)NC3CCCCC3)[nH]c(=O)c2c1C | i | i | i | 5.13* | i | i | i | i
CC(C)CC(=O)NC1(C(F)(F)F)C(=O)Nc2c1c(=O)[nH]c(=O)n2Cc1ccco1 (stereo not given) | i | i | i | i | i | nt | nt | nt
COc1ccc([C@@H]2CC=C(C(=O)O)[C@H](c3cccc(Cl)c3)N2S(=O)(=O)c2ccccc2C)cc1 | i | i | nt | nt | i | nt | nt | nt
COc1ccc(C(=O)/C=C/c2ccsc2)cc1CSCC(=O)O | i | i | i | 4.99* | i | 10.0%* | i | i
Cc1cc(NS(=O)(=O)c2ccc(Nc3nc(-c4ccc(O)cc4)cs3)cc2)no1 | i | i | i | i | i | nt | i | i
CCCCC(NC(=O)Cc1c(C)c2cc3c(-c4ccccc4)coc3c(C)c2oc1=O)C(=O)O (stereo not given) | i | i | i | i | i | nt | nt | nt
COC(=O)COc1cccc2c(=O)n(CC(=O)NCCc3ccccc3)ccc12 | i | i | nt | nt | i | nt | nt | nt
CCOc1ccc(CCNC(=O)CS(=O)Cc2nc(-c3ccc(OC)cc3)oc2C)cc1OCC (stereo not given) | i | i | i | i | i | nt | nt | nt
Cc1ccc(-c2nc3c(c(=O)[nH]c(=O)n3Cc3ccccc3)n2Cc2ccccc2)o1 | nt | nt | i | 8.18* | nt | 24.0%* | i | 7.0%*

From PubChem BioAssay
